Hits are enriched below; roughly 1.5% of the tested compounds scored in any of these assays.
FLuc act counter: FLuc activators, initial screening, artefact control for FLuc-dependent activation tests, biochemical, ATPlite luminescence; Luciferin 4-monooxygenase (Photinus pyralis), P08659; ATPlite luciferase biochemical, 10 min; 0 = ATP-free wells, 1 = DMSO control; activation factor at 10 µM; 200,000 tested, under 10 active; AID 1027, 2008;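 active = luciferase activation factor, scaled between plate controls, of at least 2 with compound at 10 µM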
Target sequence (P08659 whole entry, looked up): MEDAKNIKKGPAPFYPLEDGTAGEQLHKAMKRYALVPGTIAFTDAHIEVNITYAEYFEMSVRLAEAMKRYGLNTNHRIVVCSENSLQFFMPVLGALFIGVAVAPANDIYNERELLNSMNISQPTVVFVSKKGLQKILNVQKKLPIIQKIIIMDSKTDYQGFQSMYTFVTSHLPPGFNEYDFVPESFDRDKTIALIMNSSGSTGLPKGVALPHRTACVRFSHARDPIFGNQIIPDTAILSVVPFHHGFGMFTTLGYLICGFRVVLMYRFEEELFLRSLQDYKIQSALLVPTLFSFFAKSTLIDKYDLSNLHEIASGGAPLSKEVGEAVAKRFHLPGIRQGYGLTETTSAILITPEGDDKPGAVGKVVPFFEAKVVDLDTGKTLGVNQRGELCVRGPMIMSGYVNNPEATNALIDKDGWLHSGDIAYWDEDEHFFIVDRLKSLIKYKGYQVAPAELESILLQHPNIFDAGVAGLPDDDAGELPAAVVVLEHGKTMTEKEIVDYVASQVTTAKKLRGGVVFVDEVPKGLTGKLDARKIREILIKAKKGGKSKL
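System: luciferase plus luciferin reagent, cell-free; medium: PBS as buffer for the ATP substrate; dosing: test compounds dosed from 2 mM stocks in 100% DMSO; timing: 10 min post-reagent at room temperature; measured by: luminescence measurement of luciferase light output; evaluation: luciferase activation, seen as luminescence increase over controls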
PPC-1+TRAIL kill: compounds killing PPC-1 cancer cells with TRAIL present, primary screen, TRAIL potentiator project, ATPLite luminescence, uHTS; AID 1443, 2008; PPC-1 cells + TRAIL, ATPLite viability luminescence; 220,000 tested, 0.41% active; cell killing (% activity), % at 4 µM or 5 µM;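 active = cell killing above 50% in the first pass at 4 µM, then a duplicate retest at 5 µM averaging 50% or more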;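 also: plate controls were cells with TRAIL plus DMSO for no effect and medium-only wells lacking cells for full effect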
FLuc inh counter: firefly luciferase enzyme inhibitors, primary screen, artefact control for luciferase-based inhibitor screens, biochemical, luminescence, ATPLite; Luciferin 4-monooxygenase (Photinus pyralis), P08659; 10 min; inhibition, % at 10 µM; 200,000 tested, 1.5% active; AID 1006, 2008;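 active = inhibition above about 50% when tested at 10 µM, limit read from the data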
C8 TRAIL sens: viability loss with TRAIL in NB7+C8 cells, primary screen, TRAIL sensitizer project, cell-based, ATPlite luminescence; inhibition (viability loss, TRAIL sensitization), % at 10 µM; 360,000 tested, 1% active;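 active = compounds causing at least 50% loss of cell viability in the single-dose screen, relative to plate controls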
An asterisk follows results filed as active; . = not tested or not shown.

SMILES	FLuc act counter	PPC-1+TRAIL kill	FLuc inh counter	C8 TRAIL sens
Cc1ccc(-n2c(C)cc(C(=O)COC(=O)c3ccc[nH]c3=O)c2C)cc1C	0.4	26.4	64.8*	37.3
COc1cccc2c1C(=O)c1c(O)c3c(c(O)c1C2=O)C[C@@](O)(C(=O)CO)C[C@@H]3O[C@H]1C[C@H](N)[C@H](O)[C@H](C)O1	0.9	54.2*	13.0	62.1*
Cc1csc(N=Nc2ccc(N(C)C)cc2)[n+]1[O-]	.	.	.	80.9*
Cc1cc(=O)[nH]c(N2CCN(c3ccc(Cl)cc3)CC2)n1	.	.	.	-4.5
O=C(Nc1ccn(Cc2ccccc2)n1)c1ccc2c(c1)OCO2	0.4	40.1	57.7*	28.8
COc1cc([N+](=O)[O-])ccc1NC(=O)Nn1cnnc1	.	.	.	-5.0
Cc1ccc(S(=O)(=O)N2C[C@H]3[C@H]4C(=O)N(C5CCCCC5)C(=O)[C@H]4CC(=O)[C@H]3[C@@H]2c2cccc3ccccc23)cc1	.	.	.	59.7*
CC1CC(=O)Nc2ccccc2N1C(=O)CSc1ccc2ccccc2n1 (stereo unspecified)	.	.	.	-6.1
COC(=O)CCCn1cc(CN2CC(N3CCN(Cc4ccccc4F)CC3)CS2(=O)=O)nn1 (stereo unspecified)	.	.	.	-4.7
N/C(=N\OC(=O)c1cccs1)c1cccc(Br)c1	0.1	11.9	87.2*	-10.2
Cc1nc(Nc2nc3ccccc3o2)nc(C)c1C	0.5	20.2	51.3*	26.0
COc1ccc(CC(=O)Nc2cccc(-c3nnc(-c4cccc(C)c4)o3)c2)cc1OC	1	25.7	0.1	3.3
Cc1nn(-c2ccccc2)c(Cl)c1/C=N/NC(=O)c1cccnc1	0.7	17.6	27.1	16.4
CCOC(=O)CN1C(=O)SC(CC(=O)Nc2nccs2)C1=O (stereo unspecified)	1	11.2	-3.1	59.7*
COc1cc(/C=N/NC(=O)Cc2csc(N3CCOCC3)n2)cc(OC)c1O	0.4	14.3	59.6*	19.5
CCc1noc(C)c1C(=O)N(CCC(C)C)c1c(N)n(Cc2ccccc2)c(=O)[nH]c1=O	.	.	.	-12.1
COCC(=O)N[C@H]1C=C[C@@H](CC(=O)OC)O[C@@H]1CO	.	.	.	-8.5
COc1ccc(C(=O)Nc2ccccc2C(=O)O)cc1Cl	0.2	29.2	75.5*	48.9
O=C(Nc1ccc2c(c1)C(=O)OC2)c1ccccc1Cl	.	.	.	-11.4
CCn1c(C)cc(C(=O)COC(=O)c2ccccc2[N+](=O)[O-])c1C	.	.	.	93.2*
COCOc1cccc(CN2CCC2(C)C(=O)Nc2ccc(OC)c(OC)c2)c1 (stereo unspecified)	.	.	.	-9.7
O=C(/C=C/c1cccs1)Nc1ccncc1	0.7	30.1	27.6	-2.8
O=C(Nc1ccccc1)Nc1ccc2ccccc2c1	.	-0.3	.	9.5
Cc1cc(C(=O)COC(=O)[C@H](C)NC(=O)c2ccco2)c(C)n1Cc1ccco1	0.4	14.5	56.2*	0.7
COc1ccc(-c2nc(CCl)cs2)cc1OC	1	-2.2	2.0	-16.1
SMILES	FLuc act counter	PPC-1+TRAIL kill	FLuc inh counter	C8 TRAIL sens
O=C(O)c1cc(-c2ccc3c(c2)OCO3)nc2ccc(Br)cc12	0.3	26.8	71.9*	19.5
Cc1ccc(N(CC(=O)NC(C)(C)C)C(=O)CCC(=O)Nc2ccccn2)cc1	.	.	.	-7.6
COc1ccc(OC)c(NC(=O)c2cc(-c3cc(Cl)ccc3O)n[nH]2)c1	1.1	6.6	-5.2	51.3*
O=C(COC(=O)C1=COCCO1)Nc1cc(Cl)c(Cl)cc1Cl	.	.	.	-2.5
O=C(NCC(=O)N1CCN(Cc2ccccc2)CC1)c1ccc(Br)o1	.	.	.	-8.8
CC1=NNC(=O)/C1=C\c1cn(-c2ccccc2)nc1-c1ccc(F)cc1	1.1	21.6	-7.8	86.0*
C(=N\Nc1nc2ccccc2[nH]1)/c1ccccc1	0.7	.	34.3	3.6
CCOc1ccc2nc(C(C)O)[nH]c2c1 (stereo unspecified)	1	-9.3	-2.8	0.9
CC(C)(C)S(=O)(=O)N1C[C@H]2CC/C=C\C/C(c3ccccc3)=C\2[C@@H]1CCO	.	.	.	-8.0
Cc1cc(F)ccc1C(O)c1ncc(-c2ccccc2F)[nH]1 (stereo unspecified)	.	.	.	-10.8
CCN(CC)S(=O)(=O)c1cc(C(=O)Nc2ccccc2C(=O)O)ccc1OC	0.4	21.3	59.3*	22.0
C=CCN=C1NN=C(c2cc(C)n(CC=C)c2C)CS1	0.1	3.2	92.5*	51.5*
O=C(OCn1ncc(Cl)c(Cl)c1=O)c1cccc(C(F)(F)F)c1	1	32.6	-1.3	93.9*
COc1cc2nc(SCc3ccc(Cl)cc3Cl)n(Cc3cccs3)c(=N)c2cc1OC	1	11.7	-3.8	8.6
CC(C)c1cc(Cn2c3ccccc3c(=O)n2C(C)Cn2cc(COc3ccccc3)nn2)on1 (stereo unspecified)	.	.	.	-12.4
COc1ccc(Cl)cc1C(=O)Nc1nc2ccccc2[nH]1	.	.	.	81.3*
C(=C\c1ccccc1)/C=N/Nc1nc2ccccc2[nH]1	0.4	20.7	63.1*	3.8

Screening results deposited in PubChem by Sanford-Burnham Center for Chemical Genomics.
